{"data": "Published values of several laboratories", "cell line": "PC-3", "read-out": "cell growth or viability", "note": "Protocols differ between the studies behind these lines."}
{"SMILES": "Cc1nc(Nc2ccc3c(c2)/C(=C/c2ccccc2C)C(=O)N3C)c2ccccc2n1", "assay": "MTT", "endpoint": "IC50", "result": "15.9 µM"}
{"SMILES": "Cc1c(Cc2ccccc2)c(=O)oc2c(C)c(OCC(=O)NN=Cc3ccc(Cl)cc3)ccc12", "assay": "MTT", "conditions": "1000 µg/mL", "endpoint": "viability", "result": "2.23%"}
{"SMILES": "Nc1n[nH]c2nc(-c3cccc(O)c3)cc(-c3cc4cc(Cl)ccc4nc3N3CCOCC3)c12", "assay": "MTT", "conditions": "72 h", "endpoint": "IC50", "result": "0.166 µM"}
{"SMILES": "COc1ccc(-c2cc(-c3cccc(Br)c3)c3c(=O)n(C)c(=O)n(C)c3n2)cc1", "assay": "MTT", "conditions": "48 h", "endpoint": "IC50", "result": "18.4 µM"}
{"SMILES": "CCCOc1nc(-c2cccc(O)c2)cc(-c2cc3cc(Cl)ccc3nc2N2CCOCC2)c1C#N", "assay": "MTT", "conditions": "72 h", "endpoint": "IC50", "result": "0.542 µM"}
{"SMILES": "CCc1c(C)c2ccc(OCC(=O)NNC(=S)Nc3ccccc3)c(C)c2oc1=O", "assay": "MTT", "conditions": "500 µg/mL", "endpoint": "viability", "result": "2.61%"}
{"SMILES": "O=C(O)c1cccnc1Nc1cccc(C(F)(F)F)c1", "assay": "SRB", "conditions": "48 h", "endpoint": "GI50", "result": "> 30 µM"}
{"SMILES": "Cc1c(Cc2ccccc2)c(=O)oc2c(C)c(OCC(=O)NN=Cc3ccc([N+](=O)[O-])cc3)ccc12", "assay": "MTT", "conditions": "31.25 µg/mL", "endpoint": "viability", "result": "31.3%"}
{"SMILES": "Cc1ccc(-c2cc(-c3ccc(N(C)C)cc3)c3c(=O)n(C)c(=O)n(C)c3n2)cc1", "assay": "MTT", "conditions": "48 h", "endpoint": "IC50", "result": "21.5 µM"}
{"SMILES": "C=CCOc1ccc2c(C)c(CC)c(=O)oc2c1C", "assay": "MTT", "conditions": "125 µg/mL", "endpoint": "viability", "result": "95.8%"}
{"SMILES": "COc1ccc(-c2cc(-c3ccccc3Cl)c3c(=O)[nH]c(=O)[nH]c3n2)cc1", "assay": "MTT", "conditions": "48 h", "endpoint": "IC50", "result": "28.4 µM"}
{"SMILES": "CCc1c(C)c2ccc(OCC(=O)NN=Cc3ccc([N+](=O)[O-])cc3)cc2oc1=O", "assay": "MTT", "conditions": "31.25 µg/mL", "endpoint": "viability", "result": "22.2%"}
{"SMILES": "Cc1nc(NC(=O)N2CCC[C@H]2C(N)=O)sc1-c1ccnc(C(C)(C)C(F)(F)F)c1", "assay": "MTT", "endpoint": "IC50", "result": "47.7 µM"}
{"SMILES": "COc1ccc(-c2cc(-c3ccc(N(C)C)cc3)c3c(=O)n(C)c(=O)n(C)c3n2)cc1", "assay": "MTT", "conditions": "48 h", "endpoint": "IC50", "result": "5.18 µM"}
{"SMILES": "CCCOc1ccc2c(C)c(CC)c(=O)oc2c1C", "assay": "MTT", "conditions": "125 µg/mL", "endpoint": "viability", "result": "56.8%"}
{"SMILES": "COc1cc2ncnc(Nc3ccc4c(c3)/C(=C/c3ccccc3)C(=O)N4C)c2cc1OC", "assay": "MTT", "endpoint": "IC50", "result": "37.9 µM"}
{"SMILES": "O=C(O)c1ccccc1Nc1cccc(C(F)(F)F)c1", "assay": "SRB", "conditions": "48 h", "endpoint": "GI50", "result": "> 30 µM"}
{"SMILES": "COc1cc2ncnc(N(C)c3ccc4c(c3)/C(=C/c3ccccc3)C(=O)N4C)c2cc1OC (mixture of isomers)", "assay": "MTT", "endpoint": "IC50", "result": "39.2 µM"}
{"SMILES": "COc1ccc(-c2cc(-c3c(OC)cccc3OC)c3c(=O)n(C)c(=O)n(C)c3n2)cc1", "assay": "MTT", "conditions": "48 h", "endpoint": "IC50", "result": "18.6 µM"}
{"SMILES": "CCc1c(C)c2ccc(OCc3nnc(S)n3N)c(C)c2oc1=O", "assay": "MTT", "conditions": "31.25 µg/mL", "endpoint": "viability", "result": "58.5%"}
{"SMILES": "COc1ccc(-c2cc(-c3ccc(Br)cc3)c3c(=O)n(C)c(=O)n(C)c3n2)cc1", "assay": "MTT", "conditions": "48 h", "endpoint": "IC50", "result": "8.58 µM"}
{"SMILES": "Cc1nc(Nc2ccc3c(c2)/C(=C/c2ccccc2)C(=O)N3C)c2ccccc2n1", "assay": "MTT", "endpoint": "IC50", "result": "18.7 µM"}
{"SMILES": "COc1ccc(-c2cc(-c3cccc(Br)c3)c3c(=O)[nH]c(=O)[nH]c3n2)cc1", "assay": "MTT", "conditions": "48 h", "endpoint": "IC50", "result": "18.5 µM"}
{"SMILES": "Cc1c(Cc2ccccc2)c(=O)oc2c(C)c(OCC(=O)NN=Cc3ccccc3)ccc12", "assay": "MTT", "conditions": "62.5 µg/mL", "endpoint": "viability", "result": "26.3%"}
{"SMILES": "Cc1ccc(-c2cc(-c3ccc(Cl)c(F)c3)c3c(=O)n(C)c(=O)n(C)c3n2)cc1", "assay": "MTT", "conditions": "48 h", "endpoint": "IC50", "result": "41.5 µM"}
{"SMILES": "Cc1nc(N(Cc2ccccc2)c2ccc3c(c2)/C(=C/c2ccccc2)C(=O)N3Cc2ccccc2)c2ccccc2n1 (mixture of isomers)", "assay": "MTT", "endpoint": "IC50", "result": "0.56 µM"}
